From ChEMBL document CHEMBL1132206, “Design, synthesis, and in vitro activity of catamphiphilic reverters of multidrug resistance: discovery of a selective, highly efficacious chemosensitizer with potency in the nanomolar range” (J Med Chem, 1999)
Activity calls are given as the source filed them. The rule behind the calls is not given here.

Assays:
K562 [1] = assay: The efficacy in reverting MDR was evaluated on human erythroleukemia K-562 cell line; format: functional
Procedure, shortened: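 Doxorubicin-resistant and sensitive K 562 cells in exponential growth were used in pH 7.25 HEPES buffer at 37 °C in quartz cuvettes. Pirarubicin uptake was followed as the fall in fluorescence at 590 nm (ex 480 nm). Steady-state nuclear pirarubicin was measured across a range of inhibitor concentrations. α = (CnRi − CnRo)/(CnS − CnRo); αmax is the maximal α, and [i]0.5 is the concentration giving α = 0.5 (mean ± SEM).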

Cavia porcellus [2] = species: Cavia porcellus; assay: Potency expressed as EC30 for the negative chronotropic activity; 'i' means Inactive; format: functional
Cavia porcellus [3] = species: Cavia porcellus; assay: Percent inhibition of calcium-induced contraction on K+ depolarized guinea pig aortic strip.; format: functional, Aorta; parameters: concentration or dose not given beside the values
Cavia porcellus [4] = species: Cavia porcellus; assay: Decrease in atrial rate of the right atrium of guinea pig expressed as the negative chronotropy.; parameters: concentration or dose not given beside the values
K562 [5] = assay: Potency that causes a half maximal increase in nuclear concentration of pirarubicin.; format: functional, Homo sapiens
Cavia porcellus [6] = species: Cavia porcellus; assay: Potency expressed as EC50 for the negative inotropic activity.; format: functional
Cavia porcellus [7] = species: Cavia porcellus; assay: Decrease in developed tension of the left atrium of guinea pig expressed as the negative inotropy.; format: functional, Cardiac atrium; parameters: concentration or dose not given beside the values
Procedure, shortened: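 Isolated guinea pig left atrium, electrically driven at 1 Hz. Read-out is the fall in developed tension at 5 × 10^-5 M, given as percent change from control (n = 5-6).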

K562 [8] = assay: Percentage of the dead cells of K-562 cells was determined for the compound; format: ADME, cell-based; settings: human
Procedure, shortened: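 Doxorubicin-resistant K 562 cells were exposed to compound at 1 µM, and viability was scored by trypan blue exclusion. Dead cells above 20% counted as toxic.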

Cavia porcellus [9] = species: Cavia porcellus; assay: Potency expressed as IC50 for the vasorelaxant activity; 'i' means inactive.; format: functional
Cavia porcellus [10] = species: Cavia porcellus; assay: Potency expressed as EC30 for the negative chronotropic activity.; format: functional

Row | EC50 (Cavia porcellus [6]) [nM] | Dead cells (K562 [8]) [%] | IC50 (Cavia porcellus [9]) | Structure (SMILES) | Alpha max (K562 [1]) | EC30 (Cavia porcellus [2]) | Activity (Cavia porcellus [3]) [%] | Activity (Cavia porcellus [4]) [%] | Potency (K562 [5]) [nM] | Activity (Cavia porcellus [7]) [%] | EC30 (Cavia porcellus [10]) [nM]
1 | 350 | 0 | Inactive | COc1ccc(C(C#N)(CC#CCN(C)C2c3ccccc3-c3ccccc32)C(C)C)cc1OC.Cl (centres undefined) | 0.9 | inactive | 6 | 24 | 500 | 71 | –
2 | 1010 | 3 | Inactive | COc1ccc(C(C#N)(CCCN(C)CC2c3ccccc3-c3ccccc32)C(C)C)cc1OC.Cl (centres undefined) | 0.5 | inactive | 11 | 31 | 2200 | 75 | –
3 | 2910 | 0 | Inactive | COc1ccc(C(C#N)(CC#CCN(C)C23CC4CC(CC(C4)C2)C3)C(C)C)cc1OC.Cl (centres undefined) | 0.8 | – | 33 | 89 | 800 | 66 | 370
4 | 660 | 5 | Inactive | COc1ccc(C(C#N)(CCCNC(c2ccccc2)c2ccccc2)C(C)C)cc1OC.Cl (centres undefined) | 0.7 | – | 32 | 81 | 250 | 73 | 690
5 | 1100 | 10 | Inactive | COc1ccc(C(C#N)(CC#CCNC2c3ccccc3-c3ccccc32)C(C)C)cc1OC.Cl (centres undefined) | 0.7 | – | 42 | 84 | 1500 | 77 | 8250
6 | 640 | 3 | Inactive | Cl.N#CC(CCCNC1c2ccccc2CCc2ccccc21)(c1ccccc1)c1ccccc1 | 0.5 | inactive | 5 | 5 | 500 | 80 | –
7 | 1170 | 1 | Inactive | COc1ccc(C(C#N)(CCCN(C)CC23CC4CC(CC(C4)C2)C3)C(C)C)cc1OC.Cl (centres undefined) | 0.65 | – | 39 | 72 | 1400 | 68 | 700
8 | 830 | 5 | Inactive | COc1ccc(C(C#N)(CCCNCC(c2ccccc2)c2ccccc2)C(C)C)cc1OC.Cl (centres undefined) | 0.7 | – | 37 | 74 | 250 | 89 | 540
9 | 680 | 10 | Inactive | COc1ccc(C(C#N)(CCCNC2c3ccccc3CCc3ccccc32)C(C)C)cc1OC.Cl (centres undefined) | 0.8 | – | 24 | 86 | 300 | 70 | 210
10 | 1810 | 0 | Inactive | Cl.N#CC(CCCNC1c2ccccc2-c2ccccc21)(c1ccccc1)c1ccccc1 | 0.8 | – | 37 | 57 | 300 | 67 | 310
11 | 1110 | 30 | Inactive | COc1ccc(C(C#N)(CC#CCN(C)CC2c3ccccc3-c3ccccc32)C(C)C)cc1OC.Cl (centres undefined) | – | inactive | 12 | 25 | – | 78 | –
12 | 470 | 100 | Inactive | COc1ccc(C(C#N)(CCCNCC2c3ccccc3-c3ccccc32)C(C)C)cc1OC.Cl (centres undefined) | – | – | 26 | 68 | – | 71 | 2240
